# Test results: PMC8898323 (ChemMedChem, 2021)
# “Also recorded” adds a separate entry of the source. Where two headings read alike, the source gives them in different places.
# What was measured:
# hFAAH = target: T1, hFAAH (Homo sapiens, UniProt O00519); assay: Fluorescence-based hFAAH inhibition counterscreen; format: biochemical; conditions: for hFAAH inhibition, result in words: inactive tested at 1uM
# T1 sequence (O00519 1-579): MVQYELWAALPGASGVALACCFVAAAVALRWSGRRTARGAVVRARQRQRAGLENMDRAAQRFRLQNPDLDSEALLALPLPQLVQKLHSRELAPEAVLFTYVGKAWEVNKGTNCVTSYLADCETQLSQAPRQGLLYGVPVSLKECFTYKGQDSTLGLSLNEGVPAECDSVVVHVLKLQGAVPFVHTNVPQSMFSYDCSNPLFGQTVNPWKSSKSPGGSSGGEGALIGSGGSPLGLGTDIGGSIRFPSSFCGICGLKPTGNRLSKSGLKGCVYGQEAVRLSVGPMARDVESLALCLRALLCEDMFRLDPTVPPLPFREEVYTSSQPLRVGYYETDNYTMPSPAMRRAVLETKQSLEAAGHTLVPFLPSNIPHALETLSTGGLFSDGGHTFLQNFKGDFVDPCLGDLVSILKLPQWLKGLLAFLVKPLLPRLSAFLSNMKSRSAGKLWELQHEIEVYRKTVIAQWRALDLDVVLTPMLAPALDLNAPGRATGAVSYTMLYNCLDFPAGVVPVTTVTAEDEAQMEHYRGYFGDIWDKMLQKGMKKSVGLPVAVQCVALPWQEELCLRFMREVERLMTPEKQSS
# hMGL = target: T2, hMGL (Homo sapiens, UniProt Q99685); assay: Fluorescence-based hMGL inhibition counterscreen; format: biochemical; conditions: for hMGL inhibition, result in words: inactive tested at 1uM
# T2 sequence (Q99685 1-303): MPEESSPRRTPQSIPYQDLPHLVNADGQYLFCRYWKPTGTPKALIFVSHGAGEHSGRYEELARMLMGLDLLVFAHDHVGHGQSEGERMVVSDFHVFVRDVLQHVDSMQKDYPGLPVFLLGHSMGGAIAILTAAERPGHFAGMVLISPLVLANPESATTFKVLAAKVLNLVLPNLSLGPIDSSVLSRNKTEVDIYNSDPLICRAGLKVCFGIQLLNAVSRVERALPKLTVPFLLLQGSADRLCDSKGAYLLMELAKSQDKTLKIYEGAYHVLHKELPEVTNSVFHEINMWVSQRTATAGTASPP
# hABHD6 = target: T3, hABHD6 (Homo sapiens, UniProt Q9BV23); assay: Fluorescence-based hABHD6 inhibition assay; format: biochemical; conditions: for fold loss in potency for ABHD6: versus the comparator analog named in the text; for inhibition at 10 µM: read-out: % inhibition hABHD6; for hABHD6 inhibition, result in words: words in table or text, table footnote c: inactive tested at 1uM
# T3 sequence (Q9BV23 1-337): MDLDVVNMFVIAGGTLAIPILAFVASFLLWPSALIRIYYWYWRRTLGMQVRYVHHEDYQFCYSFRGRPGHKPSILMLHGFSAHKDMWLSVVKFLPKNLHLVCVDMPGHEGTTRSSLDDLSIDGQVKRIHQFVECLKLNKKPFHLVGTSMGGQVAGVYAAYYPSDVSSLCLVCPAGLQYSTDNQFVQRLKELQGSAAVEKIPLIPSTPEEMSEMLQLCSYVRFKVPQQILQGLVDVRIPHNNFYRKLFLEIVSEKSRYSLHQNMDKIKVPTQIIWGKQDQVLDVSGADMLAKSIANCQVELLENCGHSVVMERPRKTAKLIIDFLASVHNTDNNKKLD
# [1] = Cassette pharmacokinetics in brain and plasma, male CD-1 mice; format: in vivo, mouse; conditions: for concentration at 15 min: iv; for concentration at 30 min / concentration at 60 min: po
# Method in brief: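 Male CD-1 mice (25–30 g), cassette dosing: single iv dose of 2 mg/kg and oral dose of 8 mg/kg per compound. Plasma and brain taken 15 min after iv, and 30 and 60 min after oral dosing, n = 3 per time point. Flash-frozen tissue extracted and quantified by LC-MS/MS (SRM) with internal standards.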
# [2] = Metabolic stability in human liver microsomes; format: in vitro ADME; conditions: NADPH
# Method in brief: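 Inhibitor pre-incubated at 37 °C with liver microsomal protein of the given species. Reaction started with NADPH, or buffer as control. Proteins precipitated, then parent remaining measured by LC-MS/MS in SRM mode to give t1/2.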
# [3] = system: rat retina (AMPA excitotoxicity); conditions: cited from earlier work
# ABHD6 = conditions: read-out: IC50 ABHD6; activity-based protein profiling (ABPP) assay; ref 22b; cited from earlier work
# [4] = read-out: IC50 (nM) ± SEM hMGL, triplicate, eight concentrations
# [5] = male, CD-1, mouse, brain, 8 mg/kg
# [6] = male, CD-1, mouse, plasma, 8 mg/kg
structure (smiles),measurement,setting,value
"N#Cc1cccc(OC(=O)N2CC(OC(c3ccc(F)cc3)c3ccc(F)cc3)C2)c1 [5a, 3-Cyanophenyl 3-(bis(4-fluorophenyl)methoxy)azetidine-1-carboxylate]",inhibition at 0.1 µM,hFAAH; read-out: % inhibition hFAAH,33%
same,IC50,hMGL,66.1 ± 2.4 nM
same,fold loss in potency for ABHD6,hABHD6,about 2 fold
"O=C(OC(C(F)(F)F)C(F)(F)F)N1CC(OC(c2ccc(F)cc2)c2ccc(F)cc2)C1 [6b, 1,1,1,3,3,3-Hexafluoropropan-2-yl 3-(bis(4-fluorophenyl)methoxy)azetidine-1-carboxylate]","hFAAH inhibition, result in words",hFAAH,inactive
same,IC50,hMGL,6.4 ± 1.5 nM
same,fold loss in potency for ABHD6,hABHD6,about 2 fold
"CN(C1CN(C(=O)OC(C(F)(F)F)C(F)(F)F)C1)C(c1ccc(F)cc1)c1ccc(F)cc1 [9d, 1,1,1,3,3,3-Hexafluoropropan-2-yl 3-((bis(4-fluorophenyl)methyl) (methyl)amino) azetidine-1-carboxylate]","hFAAH inhibition, result in words",hFAAH,inactive
same,IC50,hMGL; [4],83.5 ± 1.8 nM
"O=C(OC(C(F)(F)F)C(F)(F)F)N1CC(C(c2ccccc2)c2ccccc2)C1 [10d, 1,1,1,3,3,3-Hexafluoropropan-2-yl 3-benzhydrylazetidine-1-carboxylate]","hFAAH inhibition, result in words",hFAAH,inactive
same,IC50,hMGL; [4],348 ± 7.5 nM
same,inhibition at 10 µM,hABHD6,37%
same,"hABHD6 inhibition, result in words",hABHD6,practically inactive
"O=C(OC(C(F)(F)F)C(F)(F)F)N1CCc2ccccc2C1 [14a, 1,1,1,3,3,3-Hexafluoropropan-2-yl 3,4-dihydroisoquinoline-2(1H)-carboxylate]","hFAAH inhibition, result in words",hFAAH,lacked activity; also recorded: inactive^c
same,"hMGL inhibition, result in words",hMGL,lacked activity; also recorded: inactive
"O=C(O[C@H](CO)C(F)(F)F)N1CCc2c(Br)cccc2C1 [14j, (R)-1,1,1-trifluoro-3-hydroxypropan-2-yl 5-bromo-3,4-dihydroisoquinoline-2(1H)-carboxylate]","hFAAH inhibition, result in words",hFAAH,inactive
same,"hMGL inhibition, result in words",hMGL,inactive
same,inhibition at 10 µM,hABHD6,35%
same,"hABHD6 inhibition, result in words",hABHD6,practically inactive
"O=C(OC(C(F)(F)F)C(F)(F)F)N1Cc2ccc(OCCN3CCOCC3)cc2C1 [22f, 1,1,1,3,3,3-Hexafluoropropan-2-yl 5-(2-morpholinoethoxy)isoindoline-2-carboxylate]","hFAAH inhibition, result in words",hFAAH,inactive^f
same,"brain permeability, result in words",[1]; comparing brain and plasma levels after iv administration at 15 min,brain permeable
same,Kp at 15 min,"[1]; male, CD-1, mouse, brain, intravenous, 2 mg/kg",1.2
same,concentration at 15 min,"[1]; male, CD-1, mouse, brain, 2 mg/kg",735 ± 56 ng/g
same,concentration at 30 min,[1]; [5],248 ± 89 ng/g
same,concentration at 60 min,[1]; [5],227 ± 95 ng/g
same,concentration at 15 min,"[1]; male, CD-1, mouse, plasma, 2 mg/kg",633 ± 46 ng/mL
same,bioavailability,"[1]; male, CD-1, mouse, plasma, oral, 8 mg/kg",28%
same,concentration at 30 min,[1]; [6],180 ± 72 ng/mL
same,concentration at 60 min,[1]; [6],140 ± 31 ng/mL
same,"hMGL inhibition, result in words",hMGL,inactive
same,Microsomes t1/2 min Human,[2],most stable
same,AMPA-induced glia activation,[3]; rat retina,attenuated
same,retina neuroprotection,"[3]; rats, AMPA excitotoxicity",dose-dependent retina neuroprotection
"O=C(OC(C(F)(F)F)C(F)(F)F)N1Cc2ccc(OCCN3CCCCC3)cc2C1 [22j, 1,1,1,3,3,3-Hexafluoropropan-2-yl 5-(2-(piperidin-1-yl)ethoxy)isoindoline-2-carboxylate]",inhibition at 1 µM,hFAAH; read-out: % inhibition hFAAH,71%
same,"hMGL inhibition, result in words",hMGL,inactive
"CC1(C)C2C(=O)N(OC(=O)N3CCc4c(Br)cccc4C3)C(=O)C21 (centres unmarked) [25b, 6,6-Dimethyl-2,4-dioxo-3-azabicyclo[3.1.0]hexan-3-yl 5-bromo-3,4-dihydro isoquinoline-2(1H)-carboxylate]","hFAAH inhibition, result in words",hFAAH,inactive
same,"hMGL inhibition, result in words",hMGL,inactive
same,fold loss in potency for ABHD6,hABHD6,2 fold
